Among the data in ChEMBL document CHEMBL1127486, “Design of cyclic deltorphins and dermenkephalins with a disulfide bridge leads to analogues with high selectivity for delta-opioid receptors” (J Med Chem, 1994) are Selectivity, IC50 and inhibition values, retold here.

Broadly, the IC50 is the concentration that gives 50% inhibition. A lower IC50 goes with greater potency. Usually inhibition stands for the change of the read-out against control, counted positive when it falls.

Where only a bound is given, the exact number is not on record here.

The nature of assay [1]: Selectivity ratio against guinea pig ileum and mouse vas deferens contractions. Format: functional.
The target in assay [2] is Delta-type opioid receptor (Rattus norvegicus, UniProt P33533). Put plainly: Inhibition of [3H][p-Cl-Phe-][…] binding to rat brain homogenate delta-opioid receptor. Put shortly: (§1)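 Whole brain membranes from male Sprague-Dawley rats, preincubated 30 min at 25 °C to remove endogenous opioids. Incubated 180 min at 25 °C with 0.75 nM [3H][p-ClPhe4]DPDPE (δ) or 0.5 nM [3H]CTOP (μ). Buffer was 50 mM Tris-HCl pH 7.4 with BSA, bacitracin, bestatin, captopril and toluenesulfonyl fluoride. Rapid filtration and scintillation counting. Duplicates, ≥3 experiments, nonlinear least-squares fit.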
Sequence of Delta-type opioid receptor (Rattus norvegicus, UniProt P33533) (P33533 whole entry): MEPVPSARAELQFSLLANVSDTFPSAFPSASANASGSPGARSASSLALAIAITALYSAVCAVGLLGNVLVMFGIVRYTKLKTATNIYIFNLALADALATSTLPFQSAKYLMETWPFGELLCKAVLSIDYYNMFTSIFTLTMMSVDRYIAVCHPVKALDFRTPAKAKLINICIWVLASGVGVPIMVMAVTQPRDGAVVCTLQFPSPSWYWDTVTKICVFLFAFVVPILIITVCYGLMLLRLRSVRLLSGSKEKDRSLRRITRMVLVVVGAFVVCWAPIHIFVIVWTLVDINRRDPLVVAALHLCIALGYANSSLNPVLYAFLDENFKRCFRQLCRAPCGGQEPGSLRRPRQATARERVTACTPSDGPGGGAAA

Assay [3] deals with Delta-type opioid receptor (Mus musculus, UniProt P32300). Put plainly: In vitro inhibition of electrically induced smooth muscle contractions of mouse vas deferens. In kind it is functional, tissue-based.
Sequence of Delta-type opioid receptor (Mus musculus, UniProt P32300) (P32300 whole entry): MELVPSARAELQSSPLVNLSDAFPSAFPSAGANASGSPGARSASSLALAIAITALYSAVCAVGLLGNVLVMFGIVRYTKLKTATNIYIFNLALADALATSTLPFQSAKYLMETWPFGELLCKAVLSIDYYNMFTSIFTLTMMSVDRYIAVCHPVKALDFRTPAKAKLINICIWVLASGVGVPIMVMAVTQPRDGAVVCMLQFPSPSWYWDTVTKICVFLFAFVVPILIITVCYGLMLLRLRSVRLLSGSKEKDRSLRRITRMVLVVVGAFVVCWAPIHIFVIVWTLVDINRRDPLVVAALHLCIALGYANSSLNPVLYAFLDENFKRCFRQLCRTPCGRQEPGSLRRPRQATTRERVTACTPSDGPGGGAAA
The target of assay [4] is Mu-type opioid receptor (Rattus norvegicus, UniProt P33535). The assay can be described thus: Inhibition of [3H]CTOP binding to rat brain homogenate mu-opioid receptor. The method in brief: as §1
Sequence of Mu-type opioid receptor (Rattus norvegicus, UniProt P33535) (P33535 whole entry): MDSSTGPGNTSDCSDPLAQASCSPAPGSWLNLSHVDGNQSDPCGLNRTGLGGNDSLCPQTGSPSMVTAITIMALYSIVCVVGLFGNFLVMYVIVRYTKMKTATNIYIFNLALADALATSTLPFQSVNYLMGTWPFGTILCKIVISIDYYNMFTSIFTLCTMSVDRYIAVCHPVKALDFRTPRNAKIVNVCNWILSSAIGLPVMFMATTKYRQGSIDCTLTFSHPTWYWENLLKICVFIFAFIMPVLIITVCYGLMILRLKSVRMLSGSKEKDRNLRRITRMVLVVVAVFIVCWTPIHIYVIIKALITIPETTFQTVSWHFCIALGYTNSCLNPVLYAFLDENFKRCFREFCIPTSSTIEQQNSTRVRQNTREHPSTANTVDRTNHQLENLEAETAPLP
In assay [5] the target is Mu-type opioid receptor (Cavia porcellus, UniProt P97266). The assay can be described thus: In vitro inhibition of electrically evoked contractions in guinea pig ileum longitudinal muscle myenteric plexus. Format: functional, tissue-based. Put shortly: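 Longitudinal muscle–myenteric plexus strips from male Hartley guinea pigs (150–400 g) in 37 °C Krebs bicarbonate gassed with 95% O2/5% CO2. Transmural stimulation at 0.1 Hz, 0.4-ms pulses, supramaximal voltage. Bestatin, bacitracin and captopril added 3 min before cumulative peptide doses. Inhibition compares contraction height 3 min post-dose with the 1-min pre-dose mean.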
Sequence of Mu-type opioid receptor (Cavia porcellus, UniProt P97266) (P97266 whole entry): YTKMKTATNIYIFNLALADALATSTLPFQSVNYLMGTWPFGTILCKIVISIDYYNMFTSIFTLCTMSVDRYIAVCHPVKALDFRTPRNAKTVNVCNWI

Assay [6] addresses Delta-type opioid receptor (Mus musculus) (UniProt P32300). Put plainly: In vitro percentage inhibition of electrically induced smooth muscle contractions of mouse vas deferens after the administration at 6000 nM. Format: functional. The method in brief: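 Vasa deferentia from male ICR mice (25–30 g) in 37 °C magnesium-free Krebs bicarbonate gassed with 95% O2/5% CO2. Transmural stimulation at 0.1 Hz, 2.0-ms pulses, supramaximal voltage. Peptidase inhibitors (bestatin, bacitracin, captopril) given 3 min before peptide. Percent inhibition is the 1-min pre-dose mean contraction height against height 3 min after peptide. Run in duplicate, repeated two or three times.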

Sequence of Delta-type opioid receptor (Mus musculus) (P32300 whole entry): as the sequence (P32300 whole entry) above

With `CC(C)[C@H](NC(=O)[C@H]1NC(=O)[C@H](CC(=O)O)NC(=O)[C@H](Cc2ccccc2)NC(=O)[C@H](NC(=O)[C@@H](N)Cc2ccc(O)cc2)CSSC1(C)C)C(=O)NCC(N)=O` [listing 1 of 2 here], the Selectivity in assay [1] is 4400.
`CSCCC(NC(=O)[C@H](CC(C)C)NC(=O)[C@H](Cc1c[nH]cn1)NC(=O)[C@H](Cc1ccccc1)NC(=O)C(CCSC)NC(=O)[C@@H](N)Cc1ccc(O)cc1)C(=O)N[C@@H](CC(=O)O)C(N)=O` (stereo in doubt) [listing 1 of 2 here]: in assay [1], the Selectivity came out at 12000.
On to `CC(C)[C@H](NC(=O)[C@@H]1NC(=O)[C@H](CC(=O)O)NC(=O)[C@H](Cc2ccccc2)NC(=O)[C@H](NC(=O)[C@@H](N)Cc2ccc(O)cc2)C(C)(C)SSC1(C)C)C(=O)NCC(N)=O` [listing 1 of 2 here], for which the Selectivity in assay [1] came to 6.
On to `CCCC[C@H](NC(=O)[C@H]1NC(=O)[C@H](Cc2c[nH]cn2)NC(=O)C(Cc2ccccc2)NC(=O)[C@H](NC(=O)[C@@H](N)Cc2ccc(O)cc2)C(C)(C)SSC1(C)C)C(=O)N[C@@H](CC(=O)O)C(N)=O` (single isomer, unassigned), for which the Selectivity in assay [1] is reported as 1700. Besides, the 50% inhibitory concentration (IC50) in assay [2] turned out to be 3.4 nM; in assay [3], 12.7 nM; in assay [4], 10200 nM; in assay [5], 22000 nM.
Turning to `CC(C)[C@H](NC(=O)[C@H](CC(=O)O)NC(=O)[C@H](Cc1ccccc1)NC(=O)[C@@H](C)NC(=O)[C@@H](N)Cc1ccc(O)cc1)C(=O)N[C@H](C(=O)NCC(N)=O)C(C)C` (stereo in doubt; form 1) [DELTORPHIN C], inhibition in assay [5] was half-maximal at 2890 nM (IC50).
`CC(C)C(NC(=O)[C@H]1NC(=O)[C@H](CCC(=O)O)NC(=O)C(Cc2ccccc2)NC(=O)[C@H](NC(=O)[C@@H](N)Cc2ccc(O)cc2)C(C)(C)SSC1(C)C)C(=O)NCC(N)=O` (single isomer, unassigned): the Selectivity in assay [1] is 3200. The 50% inhibitory concentration (IC50) is 5.7 nM in assay [2], 2.24 nM in assay [3], 4900 nM in assay [4] and 7100 nM in assay [5].
`CC(C)[C@H](NC(=O)[C@@H]1CSSC[C@@H](NC(=O)[C@@H](N)Cc2ccc(O)cc2)C(=O)N[C@@H](Cc2ccccc2)C(=O)N[C@@H](CC(=O)O)C(=O)N1)C(=O)NCC(N)=O`: in assay [1], the Selectivity is recorded as 13.
Take `CC(C)[C@H](NC(=O)[C@H]1NC(=O)[C@H](CC(=O)O)NC(=O)[C@H](Cc2ccccc2)NC(=O)[C@H](NC(=O)[C@@H](N)Cc2ccc(O)cc2)C(C)(C)SSC1(C)C)C(=O)NCC(N)=O` [listing 1 of 2 here]: the half-inhibitory concentration (IC50) turned out to be 3.7 nM in assay [2], 6.3 nM in assay [3], 26000 nM in assay [4] and 68000 nM in assay [5].
As for `CCCC[C@H](NC(=O)[C@H]1NC(=O)[C@H](Cc2c[nH]cn2)NC(=O)C(Cc2ccccc2)NC(=O)[C@H](NC(=O)[C@@H](N)Cc2ccc(O)cc2)C(C)(C)SSC1(C)C)C(=O)N[C@@H](CC(=O)O)C(=O)O` (single isomer, unassigned), the Selectivity in assay [1] is recorded as less than 1.5. The half-inhibitory concentration (IC50) in assay [2] came to 5.11 nM; in assay [4], 1900 nM; in assay [5] it was 4500 nM. In assay [6], this compound came in with an inhibition of 43.5%.
Turning to `CC(C)[C@H](NC(=O)[C@H]1NC(=O)[C@H](CC(=O)O)NC(=O)[C@H](Cc2ccccc2)NC(=O)[C@H](NC(=O)[C@@H](N)Cc2ccc(O)cc2)CSSC1(C)C)C(=O)NCC(N)=O` [listing 2 of 2 here], the IC50 in assay [2] stood at 2.2 nM; in assay [3], 0.25 nM; in assay [4] it was 3760 nM; in assay [5] it was 1100 nM.
As to `CCCC[C@H](NC(=O)[C@H]1NC(=O)[C@H](CC(=O)O)NC(=O)C(Cc2ccccc2)NC(=O)[C@H](NC(=O)[C@@H](N)Cc2ccc(O)cc2)C(C)(C)SSC1(C)C)C(=O)NCC(N)=O` (single isomer, unassigned), the Selectivity in assay [1] was 16000. Also, the concentration for half-maximal inhibition (IC50) in assay [2] turned out to be 4.83 nM; in assay [3], 8.8 nM; in assay [4], 54600 nM; in assay [5], 137000 nM.
`CC(C)[C@H](NC(=O)[C@@H]1NC(=O)[C@H](CC(=O)O)NC(=O)[C@H](Cc2ccccc2)NC(=O)[C@H](NC(=O)[C@@H](N)Cc2ccc(O)cc2)C(C)(C)SSC1(C)C)C(=O)NCC(N)=O` [listing 2 of 2 here]: the IC50 in assay [2] was found to be 210 nM; in assay [3], 920 nM; in assay [4] it was 1200 nM; in assay [5], 5500 nM.
As for `CC(C)C(NC(=O)[C@H]1NC(=O)[C@H](CO)NC(=O)C(Cc2ccccc2)NC(=O)[C@H](NC(=O)[C@@H](N)Cc2ccc(O)cc2)C(C)(C)SSC1(C)C)C(=O)NCC(N)=O` (single isomer, unassigned), the Selectivity in assay [1] is given as 150. Also, the IC50 was found to be 10 nM in assay [2], 91.8 nM in assay [3], 3300 nM in assay [4] and 13500 nM in assay [5].
With `CSCCC(NC(=O)[C@H](CC(C)C)NC(=O)[C@H](Cc1c[nH]cn1)NC(=O)[C@H](Cc1ccccc1)NC(=O)C(CCSC)NC(=O)[C@@H](N)Cc1ccc(O)cc1)C(=O)N[C@@H](CC(=O)O)C(N)=O` (stereo in doubt) [listing 2 of 2 here], the IC50 in assay [2] was 0.47 nM; in assay [3], 0.28 nM; in assay [4], 1900 nM; in assay [5] it was 3400 nM.
`CC(C)[C@H](NC(=O)[C@H]1NC(=O)[C@H](CC(=O)O)NC(=O)[C@H](Cc2ccccc2)NC(=O)[C@H](NC(=O)[C@@H](N)Cc2ccc(O)cc2)C(C)(C)SSC1(C)C)C(=O)NCC(N)=O` [listing 2 of 2 here]: in assay [1], the Selectivity stood at 11000.
